Test results as given in ChEMBL document CHEMBL1122384, “Synthesis and evaluation of 24-(isopropyl[75Se]seleno)chol-5-en-3 beta-ol” (J Med Chem, 1983).

What was measured:
Homo sapiens [1] = organism: Homo sapiens; test: Adsorbed radiation dose value was calculated to human adrenal; format: functional
Summary of the method: (§1)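 Human absorbed radiation dose estimated by the standard MIRD method from rat tissue distribution (% dose/g, 1 h–21 days) and excretion data. Excretion came from three individually caged female rats, with urine and feces collected daily over 21 days.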

Homo sapiens [2] = organism: Homo sapiens; test: Adsorbed radiation dose value was calculated to human pancreas; format: functional; summary of the method: as §1
Homo sapiens [3] = organism: Homo sapiens; test: Adsorbed radiation dose value was calculated to human liver; format: functional; summary of the method: as §1
Homo sapiens [4] = organism: Homo sapiens; test: Adsorbed radiation dose value was calculated to human total body; format: functional; summary of the method: as §1
Homo sapiens [5] = organism: Homo sapiens; test: Adsorbed radiation dose value was calculated to human lungs; format: functional; summary of the method: as §1
Homo sapiens [6] = organism: Homo sapiens; test: Adsorbed radiation dose value was calculated to human spleen; format: functional; summary of the method: as §1
Homo sapiens [7] = organism: Homo sapiens; test: Adsorbed radiation dose value was calculated to human small intestine; format: functional; summary of the method: as §1
Homo sapiens [8] = organism: Homo sapiens; test: Adsorbed radiation dose value was calculated to human ovaries; format: functional, Female gonad; summary of the method: as §1
Homo sapiens [9] = organism: Homo sapiens; test: Adsorbed radiation dose value was calculated to human kidney; format: functional; summary of the method: as §1
[10] = Adrenal/Tissue ratio calculated from percent dose per gram of tissue determined after 1 day intravenous administration from blood; format: functional
Summary of the method: (§2)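 Female Fischer 344 rats (160–180 g), fed ad libitum. Steroid dissolved in EtOH, formulated in Tween 80–EtOH–saline, 5–10 μCi in 1 mL given into a lateral tail vein under light Et₂O anesthesia. Organs removed 1 day post-injection, rinsed, blotted, weighed and gamma counted, 3 rats per time point. Ratios taken from adrenal vs tissue % dose/g.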

[11] = Adrenal/Tissue ratio calculated from percent dose per gram of tissue determined after 1 day intravenous administration from lung; format: functional; summary of the method: as §2
[12] = Adrenal/Tissue ratio calculated from percent dose per gram of tissue determined after 1 day intravenous administration from spleen; format: functional; summary of the method: as §2
[13] = Adrenal/Tissue ratio calculated from percent dose per gram of tissue determined after 1 day intravenous administration from kidney; format: functional; summary of the method: as §2
[14] = Adrenal/Tissue ratio calculated from percent dose per gram of tissue determined after 1 day intravenous administration from ovaries; format: functional; summary of the method: as §2
[15] = Adrenal/Tissue ratio calculated from percent dose per gram of tissue determined after 1 day intravenous administration from liver; format: functional; summary of the method: as §2
[16] = Adrenal/Tissue ratio calculated from percent dose per gram of tissue determined after 1 day intravenous administration from pancreas; format: functional
Summary of the method: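 Female Fischer 344 rats (160–180 g), food and water ad libitum, lightly anaesthetized with Et2O. [75Se]-labelled steroid was given in Tween 80–EtOH–saline, 5–10 μCi, by lateral tail-vein injection. Rats were killed by decapitation under Et2O; organs were rinsed, blotted, weighed and gamma-counted. Adrenal/tissue ratio is from % dose/g, mean of three rats per time point.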

SMILES	Dose (Homo sapiens [1])	Dose (Homo sapiens [2])	Dose (Homo sapiens [3])	Dose (Homo sapiens [4])	Dose (Homo sapiens [5])	Dose (Homo sapiens [6])	Dose (Homo sapiens [7])	Dose (Homo sapiens [8])	Dose (Homo sapiens [9])	Ratio [10]	Ratio [11]	Ratio [12]	Ratio [13]	Ratio [14]	Ratio [15]	Ratio [16]
CC(C)[73Se]CCC[C@H](C)[C@H]1CC[C@H]2[C@@H]3CC=C4C[C@@H](O)CC[C@]4(C)[C@H]3CC[C@]12C	1.6 rd mCi-1	0.5 rd mCi-1	1.7 rd mCi-1	0.24 rd mCi-1	1.7 rd mCi-1	1.9 rd mCi-1	0.64 rd mCi-1	1.2 rd mCi-1	0.67 rd mCi-1	–	–	–	–	–	–	–
C[Se]C[C@@H]1CC2C(CCC3(C)C(C(C)CCCC(C)C)CCC23)C2=C1CC(O)CC2 (some centres not stated) [SCINTIDREN]	–	–	–	–	–	–	–	–	–	105	28.9	27.1	52.5	3.2	42	–
CC(C)[Te]CCCC(C)C1CCC2C3CC=C4CC(O)CCC4(C)C3CCC12C (configuration not stated)	–	–	–	–	–	–	–	–	–	54.8	18.7	14	56.2	4.9	27.1	122
